According to article PMC4233149 (Clinical cancer research : an official journal of the …, 2014):
Marks after values point to notes of the source that are not given here.

Assay: Phase I safety and tolerability, weekly
Type: in vivo, human
In short: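 Oral weekly dose escalation followed a 3+3 design (planned 90, 135, 200, 300mg, intermediate doses allowed), then a modified toxicity-probability-interval confirmation stage. A DLT was any drug-related CTCAE v3.0 ≥G4 hematological, ≥G3 febrile neutropenia or ≥G3 non-hematological toxicity. Safety visits, glucose, C-peptide and HbA1c monitoring followed a fixed schedule; AEs were graded by CTCAE v3.0.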

SMILES: NC1(c2ccc(-c3nc4ccn5c(=O)[nH]nc5c4cc3-c3ccccc3)cc2)CCC1 [MK-2206]
- Anorexia, number of AEs (90mg QW, G1, all cycles): 0 (0)
- Dermatitis acneiform, number of AEs (90mg QW, G1, all cycles): 0 (0)
- Diarrhea, number of AEs (90mg QW, G1, all cycles): 1 (1)
- Dry skin, number of AEs (90mg QW, G1, all cycles): 0 (0)
- Fatigue, number of AEs (90mg QW, G1, all cycles): 1 (1)
- Nausea, number of AEs (90mg QW, G1, all cycles): 0 (0)
- Pruritus, number of AEs (90mg QW, G1, all cycles): 0 (0)
- Rash (all rash terms collated), number of AEs (90mg QW, G1, all cycles): 0 (0)
- Stomatitis, number of AEs (90mg QW, G1, all cycles): 0 (0)
- Vomiting, number of AEs (90mg QW, G1, all cycles): 1 (1)
- Anorexia, number of AEs (90mg QW, G1, cycle 1): 0 (0)
- Dermatitis acneiform, number of AEs (90mg QW, G1, cycle 1): 0 (0)
- Diarrhea, number of AEs (90mg QW, G1, cycle 1): 1 (1)
- Dry skin, number of AEs (90mg QW, G1, cycle 1): 0 (0)
- Fatigue, number of AEs (90mg QW, G1, cycle 1): 1 (1)
- Nausea, number of AEs (90mg QW, G1, cycle 1): 0 (0)
- Pruritus, number of AEs (90mg QW, G1, cycle 1): 0 (0)
- Rash (all rash terms collated), number of AEs (90mg QW, G1, cycle 1): 0 (0)
- Stomatitis, number of AEs (90mg QW, G1, cycle 1): 0 (0)
- Vomiting, number of AEs (90mg QW, G1, cycle 1): 1 (1)
- Anorexia, number of AEs (135mg QW, G1, all cycles): 0 (0)
- Dermatitis acneiform, number of AEs (135mg QW, G1, all cycles): 1 (1)
- Diarrhea, number of AEs (135mg QW, G1, all cycles): 0 (0)
- Dry skin, number of AEs (135mg QW, G1, all cycles): 0 (0)
- Dysgeusia, number of AEs (135mg QW, G1, all cycles): 0 (0)
- Fatigue, number of AEs (135mg QW, G1, all cycles): 0 (0)
- Nausea, number of AEs (135mg QW, G1, all cycles): 0 (0)
- Pruritus, number of AEs (135mg QW, G1, all cycles): 1 (1)
- Rash (all rash terms collated), number of AEs (135mg QW, G1, all cycles): 1 (1)
- Stomatitis, number of AEs (135mg QW, G1, all cycles): 0 (0)
- Vomiting, number of AEs (135mg QW, G1, all cycles): 0 (0)
- Anorexia, number of AEs (135mg QW, G1, cycle 1): 0 (0)
- Dermatitis acneiform, number of AEs (135mg QW, G1, cycle 1): 1 (1)
- Diarrhea, number of AEs (135mg QW, G1, cycle 1): 0 (0)
- Dry skin, number of AEs (135mg QW, G1, cycle 1): 0 (0)
- Dysgeusia, number of AEs (135mg QW, G1, cycle 1): 0 (0)
- Fatigue, number of AEs (135mg QW, G1, cycle 1): 0 (0)
- Nausea, number of AEs (135mg QW, G1, cycle 1): 0 (0)
- Pruritus, number of AEs (135mg QW, G1, cycle 1): 1 (1)
- Rash (all rash terms collated), number of AEs (135mg QW, G1, cycle 1): 1 (1)
- Stomatitis, number of AEs (135mg QW, G1, cycle 1): 0 (0)
- Vomiting, number of AEs (135mg QW, G1, cycle 1): 0 (0)
- Dermatitis acneiform, number of AEs (150mg QW, G1, all cycles): 0 (0)
- Diarrhea, number of AEs (150mg QW, G1, all cycles): 0 (0)
- Dry skin, number of AEs (150mg QW, G1, all cycles): 0 (0)
- Dysgeusia, number of AEs (150mg QW, G1, all cycles): 0 (0)
- Fatigue, number of AEs (150mg QW, G1, all cycles): 0 (0)
- Nausea, number of AEs (150mg QW, G1, all cycles): 0 (0)
- Pruritus, number of AEs (150mg QW, G1, all cycles): 0 (0)
- Rash (all rash terms collated), number of AEs (150mg QW, G1, all cycles): 0 (0)
- Stomatitis, number of AEs (150mg QW, G1, all cycles): 0 (0)
- Vomiting, number of AEs (150mg QW, G1, all cycles): 2 (2)
- Dermatitis acneiform, number of AEs (150mg QW, G1, cycle 1): 0 (0)
- Diarrhea, number of AEs (150mg QW, G1, cycle 1): 0 (0)
- Dry skin, number of AEs (150mg QW, G1, cycle 1): 0 (0)
- Dysgeusia, number of AEs (150mg QW, G1, cycle 1): 0 (0)
- Fatigue, number of AEs (150mg QW, G1, cycle 1): 0 (0)
- Nausea, number of AEs (150mg QW, G1, cycle 1): 0 (0)
- Pruritus, number of AEs (150mg QW, G1, cycle 1): 0 (0)
- Rash (all rash terms collated), number of AEs (150mg QW, G1, cycle 1): 0 (0)
- Stomatitis, number of AEs (150mg QW, G1, cycle 1): 0 (0)
- Vomiting, number of AEs (150mg QW, G1, cycle 1): 2 (2)
- Anorexia, number of AEs (150mg QW, G2, all cycles): 0 (0)
- Dermatitis acneiform, number of AEs (150mg QW, G2, all cycles): 0 (0)
- Diarrhea, number of AEs (150mg QW, G2, all cycles): 0 (0)
- Dry skin, number of AEs (150mg QW, G2, all cycles): 0 (0)
- Dysgeusia, number of AEs (150mg QW, G2, all cycles): 0 (0)
- Fatigue, number of AEs (150mg QW, G2, all cycles): 0 (0)
- Nausea, number of AEs (150mg QW, G2, all cycles): 1 (1)
- Pruritus, number of AEs (150mg QW, G2, all cycles): 0 (0)
- Rash (all rash terms collated), number of AEs (150mg QW, G2, all cycles): 0 (0)
- Stomatitis, number of AEs (150mg QW, G2, all cycles): 0 (0)
- Vomiting, number of AEs (150mg QW, G2, all cycles): 0 (0)
- Anorexia, number of AEs (150mg QW, G2, cycle 1): 0 (0)
- Dermatitis acneiform, number of AEs (150mg QW, G2, cycle 1): 0 (0)
- Diarrhea, number of AEs (150mg QW, G2, cycle 1): 0 (0)
- Dry skin, number of AEs (150mg QW, G2, cycle 1): 0 (0)
- Dysgeusia, number of AEs (150mg QW, G2, cycle 1): 0 (0)
- Fatigue, number of AEs (150mg QW, G2, cycle 1): 0 (0)
- Nausea, number of AEs (150mg QW, G2, cycle 1): 1 (1)
- Pruritus, number of AEs (150mg QW, G2, cycle 1): 0 (0)
- Rash (all rash terms collated), number of AEs (150mg QW, G2, cycle 1): 0 (0)
- Stomatitis, number of AEs (150mg QW, G2, cycle 1): 0 (0)
- Vomiting, number of AEs (150mg QW, G2, cycle 1): 0 (0)
- Anorexia, number of AEs (150mg QW, G3, all cycles): 0 (0)
- Dermatitis acneiform, number of AEs (150mg QW, G3, all cycles): 0 (0)
- Diarrhea, number of AEs (150mg QW, G3, all cycles): 0 (0)
- Dry skin, number of AEs (150mg QW, G3, all cycles): 0 (0)
- Dysgeusia, number of AEs (150mg QW, G3, all cycles): 0 (0)
- Fatigue, number of AEs (150mg QW, G3, all cycles): 0 (0)
- Nausea, number of AEs (150mg QW, G3, all cycles): 0 (0)
- Pruritus, number of AEs (150mg QW, G3, all cycles): 0 (0)
- Rash (all rash terms collated), number of AEs (150mg QW, G3, all cycles): 3
- Stomatitis, number of AEs (150mg QW, G3, all cycles): 0 (0)
- Vomiting, number of AEs (150mg QW, G3, all cycles): 0 (0)
- Anorexia, number of AEs (150mg QW, G3, cycle 1): 0 (0)
- Dermatitis acneiform, number of AEs (150mg QW, G3, cycle 1): 0 (0)
- Diarrhea, number of AEs (150mg QW, G3, cycle 1): 0 (0)
- Dry skin, number of AEs (150mg QW, G3, cycle 1): 0 (0)
- Dysgeusia, number of AEs (150mg QW, G3, cycle 1): 0 (0)
- Fatigue, number of AEs (150mg QW, G3, cycle 1): 0 (0)
- Nausea, number of AEs (150mg QW, G3, cycle 1): 0 (0)
- Pruritus, number of AEs (150mg QW, G3, cycle 1): 0 (0)
- Stomatitis, number of AEs (150mg QW, G3, cycle 1): 0 (0)
- Vomiting, number of AEs (150mg QW, G3, cycle 1): 0 (0)
- Rash (all rash terms collated), number of AEs (150mg QW, G3, cycle 1, dose-limiting toxicity): 1
- Anorexia, number of AEs (200mg QW, G1, all cycles): 1 (1)
- Dermatitis acneiform, number of AEs (200mg QW, G1, all cycles): 0 (0)
- Diarrhea, number of AEs (200mg QW, G1, all cycles): 2 (2)
- Dry skin, number of AEs (200mg QW, G1, all cycles): 1 (1)
- Dysgeusia, number of AEs (200mg QW, G1, all cycles): 0 (0)
- Nausea, number of AEs (200mg QW, G1, all cycles): 4 (4)
- Stomatitis, number of AEs (200mg QW, G1, all cycles): 2 (2)
- Vomiting, number of AEs (200mg QW, G1, all cycles): 2 (2)
- Anorexia, number of AEs (200mg QW, G1, cycle 1): 1 (1)
- Dermatitis acneiform, number of AEs (200mg QW, G1, cycle 1): 0 (0)
- Diarrhea, number of AEs (200mg QW, G1, cycle 1): 2 (2)
- Dry skin, number of AEs (200mg QW, G1, cycle 1): 1 (1)
- Dysgeusia, number of AEs (200mg QW, G1, cycle 1): 0 (0)
- Nausea, number of AEs (200mg QW, G1, cycle 1): 4 (4)
- Stomatitis, number of AEs (200mg QW, G1, cycle 1): 2 (2)
- Vomiting, number of AEs (200mg QW, G1, cycle 1): 2 (2)
- Anorexia, number of AEs (200mg QW, G2, all cycles): 0 (0)
- Dermatitis acneiform, number of AEs (200mg QW, G2, all cycles): 0 (0)
- Diarrhea, number of AEs (200mg QW, G2, all cycles): 0 (0)
- Dry skin, number of AEs (200mg QW, G2, all cycles): 0 (0)
- Dysgeusia, number of AEs (200mg QW, G2, all cycles): 0 (0)
- Fatigue, number of AEs (200mg QW, G2, all cycles): 1 (1)
- Nausea, number of AEs (200mg QW, G2, all cycles): 1 (1)
- Rash (all rash terms collated), number of AEs (200mg QW, G2, all cycles): 4 (4)
- Stomatitis, number of AEs (200mg QW, G2, all cycles): 0 (0)
- Vomiting, number of AEs (200mg QW, G2, all cycles): 0 (0)
- Anorexia, number of AEs (200mg QW, G2, cycle 1): 0 (0)
- Dermatitis acneiform, number of AEs (200mg QW, G2, cycle 1): 0 (0)
- Diarrhea, number of AEs (200mg QW, G2, cycle 1): 0 (0)
- Dry skin, number of AEs (200mg QW, G2, cycle 1): 0 (0)
- Dysgeusia, number of AEs (200mg QW, G2, cycle 1): 0 (0)
- Fatigue, number of AEs (200mg QW, G2, cycle 1): 1 (1)
- Nausea, number of AEs (200mg QW, G2, cycle 1): 1 (1)
- Rash (all rash terms collated), number of AEs (200mg QW, G2, cycle 1): 4 (4)
- Stomatitis, number of AEs (200mg QW, G2, cycle 1): 0 (0)
- Vomiting, number of AEs (200mg QW, G2, cycle 1): 0 (0)
- Anorexia, number of AEs (200mg QW, G3, all cycles): 0 (0)
- Dermatitis acneiform, number of AEs (200mg QW, G3, all cycles): 1^c (1)
- Diarrhea, number of AEs (200mg QW, G3, all cycles): 0 (0)
- Dry skin, number of AEs (200mg QW, G3, all cycles): 0 (0)
- Dysgeusia, number of AEs (200mg QW, G3, all cycles): 0 (0)
- Fatigue, number of AEs (200mg QW, G3, all cycles): 0 (0)
- Nausea, number of AEs (200mg QW, G3, all cycles): 0 (0)
- Pruritus, number of AEs (200mg QW, G3, all cycles): 0 (0)
- Rash (all rash terms collated), number of AEs (200mg QW, G3, all cycles): 3^c (3)
- Stomatitis, number of AEs (200mg QW, G3, all cycles): 0 (0)
- Vomiting, number of AEs (200mg QW, G3, all cycles): 0 (0)
- Anorexia, number of AEs (200mg QW, G3, cycle 1): 0 (0)
